Data taken from ChEMBL document CHEMBL4392868, “Cytotoxic Tigliane Diterpenoids from Croton damayeshu” (J Nat Prod, 2019).
Where a name gives a salt, the structure may show the parent alone.

How the values were obtained:
A549 [1] = assay: Cytotoxicity against human A549 cells measured after 72 hrs by CCK8 assay; format: functional, cell-based; settings: A549, 72 h
In short: (§1)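 Human tumor cell lines A549 and HL-60 were assayed in vitro for cytotoxicity by the CCK-8 colorimetric method. Adriamycin served as the positive control, and IC50 values are reported in μM.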

HL-60 [2] = assay: Cytotoxicity against human HL60 cells measured after 72 hrs by CCK8 assay; format: functional, cell-based; settings: HL-60, 72 h; in short: as §1
A549 [3] = assay: Cytotoxicity against human A549 cells assessed as inhibition of cell growth at 10 uM measured after 72 hrs by CCK8 assay relative to control; format: functional; settings: A549, 72 h
HL-60 [4] = assay: Cytotoxicity against human HL60 cells assessed as inhibition of cell growth at 10 uM measured after 72 hrs by CCK8 assay relative to control; format: functional; settings: HL-60, 72 h

Compound | IC50 (A549 [1]) [µM] | IC50 (HL-60 [2]) [µM] | inhibition at 10 µM (A549 [3]) [%] | inhibition at 10 µM (HL-60 [4]) [%]
C/C=C(\C)C(=O)O[C@@H]1[C@@H](C)[C@]2(O)[C@@H]3C=C(C)C(=O)[C@@H]3CC(CO)=C[C@H]2[C@@H]2C(C)(C)[C@]12OC(=O)C(C)C | 1.9 | 1.8 |  | 
C/C=C(\C)C(=O)O[C@@H]1[C@@H](C)[C@]2(O)[C@@H]3C=C(C)C(=O)[C@@H]3CC(CO)=C[C@H]2[C@@H]2C(C)(C)[C@]12OC(C)=O |  |  | < 50 | < 50
CC1=C[C@@H]2[C@@H](CC(CO)=C[C@H]3[C@@H]4C(C)(C)[C@]4(OC(=O)C(C)C)[C@H](O)[C@@H](C)[C@]23O)C1=O |  |  | < 50 | < 50
CC[C@H](C)C(=O)O[C@@]12[C@H](O)[C@@H](C)[C@]3(O)[C@@H]4C=C(C)C(=O)[C@@H]4CC(CO)=C[C@H]3[C@@H]1C2(C)C |  |  | < 50 | < 50
C/C=C(\C)C(=O)O[C@@H]1[C@@H](C)[C@]2(O)[C@@H]3C=C(C)C(=O)[C@@H]3CC(CO)=C[C@H]2[C@@H]2C(C)(C)[C@]12OC(=O)[C@@H](C)CC | 18.3 |  |  | < 50
CC1=C[C@@H]2[C@@H](CC(C=O)=C[C@H]3[C@@H]4C(C)(C)[C@]4(OC(=O)C(C)C)[C@H](O)[C@@H](C)[C@]23O)C1=O |  |  | < 50 | < 50
CC[C@H](C)C(=O)O[C@@H]1[C@@H](C)[C@]2(O)[C@@H]3C=C(C)C(=O)[C@@H]3CC(CO)=C[C@H]2[C@@H]2C(C)(C)[C@]12OC(=O)[C@@H](C)CC | 4.6 | 18.9 |  | 
CC[C@H](C)C(=O)O[C@@]12[C@H](OC(=O)c3ccccc3)[C@@H](C)[C@]3(O)[C@@H]4C=C(C)C(=O)[C@@H]4CC(CO)=C[C@H]3[C@@H]1C2(C)C | 4.1 | 22.7 |  | 
C/C=C(\C)C(=O)O[C@@H]1[C@@H](C)[C@]2(O)[C@@H]3C=C(C)C(=O)[C@@H]3CC(C=O)=C[C@H]2[C@@H]2C(C)(C)[C@]12OC(=O)[C@@H](C)CC | 1.3 | 2.4 |  | 
CC[C@H](C)C(=O)O[C@@]12[C@H](O)[C@@H](C)[C@]3(O)[C@@H]4C=C(C)C(=O)[C@@H]4CC(C=O)=C[C@H]3[C@@H]1C2(C)C | 0.9 |  |  | < 50
CC1=C[C@@H]2[C@@H](CC(CO)=C[C@H]3[C@@H]4C(C)(C)[C@]4(OC(=O)[C@@H](C)[C@@H](C)O)[C@H](O)[C@@H](C)[C@]23O)C1=O |  |  | < 50 | < 50
C/C=C(\C)C(=O)O[C@@H]1[C@@H](C)[C@]2(O)[C@@H]3C=C(C)C(=O)[C@@H]3CC(CO)=C[C@H]2[C@@H]2C(C)(C)[C@]12OC(=O)[C@@H](C)[C@@H](C)O |  |  | < 50 | < 50
CC[C@H](C)C(=O)O[C@@H]1[C@@H](C)[C@]2(O)[C@@H]3C=C(C)C(=O)[C@@H]3CC(CO)=C[C@H]2[C@@H]2C(C)(C)[C@]12OC(=O)C(C)C | 3.7 |  |  | < 50
COc1cccc2c1C(=O)c1c(O)c3c(c(O)c1C2=O)C[C@@](O)(C(=O)CO)C[C@@H]3O[C@H]1C[C@H](N)[C@H](O)[C@H](C)O1 [DOXORUBICIN HYDROCHLORIDE] | 0.4 | 0.08 |  | 
